The values below come from ChEMBL document CHEMBL4422701, “Jatrophane Diterpenoids from Euphorbia glomerulans” (J Nat Prod, 2019).

Where only a bound is given, the exact number is not on record here.

Assay [1] deals with MCF7. In words: Cytotoxicity in human MCF7 cells assessed as reduction in cell viability incubated for 48 hrs by MTT assay. The assay is classed as cell-based. To be noted: MCF7, 48 h. An outline of the steps:
(§1)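 Cells grown in RPMI-1640 with 10% heat-inactivated FBS at 37 °C, 5% CO2. Compounds were dissolved in DMSO and given as serial dilutions to cells seeded at 5 × 10^3 per well in log phase, for 48 h. MTT (5 mg/mL) was then added for 4 h, formazan dissolved in DMSO, and absorbance read at 570 nm.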
(Tetrazolium dyes change colour on reduction, which living cells bring about.)

In assay [2] the test system is NCI/ADR-RES. In words: Cytotoxicity in doxorubicin-resistant human MCF7/ADR cells assessed as reduction in cell viability incubated for 48 hrs by MTT assay. The assay is classed as cell-based. The gist of the method:
as §1

As a reminder, the IC50 is the concentration that inhibits the measured activity by half. Take `C=C1[C@H](O)[C@H]2[C@@H](OC(=O)c3ccccc3)[C@](C)(OC(C)=O)C[C@]2(O)[C@H](OC(C)=O)[C@@H](C)/C=C/C(C)(C)C(=O)[C@H](OC(C)=O)[C@H]1OC(C)=O`: the IC50 in assay [1] and in assay [2] was above 100 µM in each case. Consider `C=C1[C@H](O)[C@H]2[C@@H](OC(=O)c3ccccc3)[C@](C)(O)C[C@]2(O)[C@H](OC(C)=O)[C@@H](C)/C=C/C(C)(C)C(=O)[C@H](OC(C)=O)[C@H]1OC(=O)c1ccccc1`, for which the IC50 in assay [1] and in assay [2] was above 100 µM in each case.

With `C=C1[C@H](OC(C)=O)[C@H]2[C@@H](OC(=O)c3ccccc3)[C@](C)(O)C[C@]2(O)C(=O)[C@@H](C)/C=C/C(C)(C)C(=O)[C@H](OC(=O)C(C)C)[C@H]1OC(C)=O`, the IC50 in assay [1] and in assay [2] was above 100 µM in each case. On to `C=C1[C@H](OC(C)=O)CC(=O)C(C)(C)/C=C/[C@H](C)C(=O)[C@@]2(OC(C)=O)C[C@H](C)[C@H](OC(=O)c3ccccc3)[C@@H]2[C@H]1OC(C)=O`, for which the half-inhibitory concentration (IC50) in assay [1] came to 51.1 µM; in assay [2], 39.3 µM.

With `C=C1[C@H](OC(C)=O)CC(=O)C(C)(C)/C=C/[C@H](C)C(=O)[C@@]2(OC(C)=O)C[C@H](C)[C@H](OC(C)=O)[C@@H]2[C@H]1OC(=O)c1ccccc1`, the IC50 in assay [1] and in assay [2] was above 100 µM in each case.

Regarding `C=C1[C@H](OC(C)=O)[C@H]2[C@@H](OC(=O)c3ccccc3)[C@](C)(OC(C)=O)C[C@]2(O)C(=O)[C@@H](C)/C=C/C(C)(C)C(=O)[C@H](OC(C)=O)[C@H]1OC(=O)C(C)C`, the IC50 in assay [1] and in assay [2] was above 100 µM throughout. In the case of `C=C1[C@H](OC(C)=O)[C@H]2[C@@H](OC(=O)c3ccccc3)[C@@H](C)C[C@]2(OC(C)=O)C(=O)[C@@H](C)/C=C/C(C)(C)C(=O)[C@H](O)[C@H]1OC(C)=O`, the IC50 in assay [1] and in assay [2] was above 100 µM in each case. With `C=C1[C@H](OC(C)=O)[C@H]2[C@@H](OC(=O)c3ccccc3)[C@@H](C)C[C@]2(OC(C)=O)C(=O)[C@@H](C)/C=C/C(C)(C)C(=O)[C@H](OC(C)=O)[C@H]1OC(C)=O`, the IC50 in assay [1] and in assay [2] was above 100 µM in each case. Regarding `C=C1[C@H](OC(=O)c2ccccc2)[C@H]2[C@@H](OC(C)=O)[C@@H](C)C[C@]2(OC(C)=O)C(=O)[C@@H](C)/C=C/C(C)(C)C(=O)[C@H](O)[C@H]1OC(C)=O`, the IC50 in assay [1] and in assay [2] was above 100 µM each time.

Consider `C=C1[C@H](OC(=O)c2ccccc2)[C@H]2[C@@H](OC(C)=O)[C@@H](C)C[C@]2(OC(C)=O)C(=O)[C@@H](C)/C=C/C(C)(C)C(=O)[C@H](OC(=O)c2ccccc2)[C@H]1OC(C)=O`, for which the IC50 in assay [1] and in assay [2] was above 100 µM throughout. As to `C=C1[C@H](OC(=O)c2ccccc2)[C@@H](OC(C)=O)[C@@H](OC(C)=O)C(C)(C)/C=C/[C@H](C)C(=O)[C@@]2(OC(C)=O)C[C@H](C)[C@H](OC(=O)c3ccccc3)[C@@H]2[C@H]1OC(C)=O`, the IC50 in assay [1] and in assay [2] was above 100 µM in each case.

`C=C1[C@H](OC(C)=O)[C@H]2[C@@H](OC(=O)c3ccccc3)[C@@H](C)C[C@]2(OC(C)=O)C(=O)[C@@H](C)/C=C/C(C)(C)C(=O)[C@H](O)[C@H]1OC(=O)c1ccccc1`: the IC50 in assay [1] and in assay [2] was above 100 µM in each case. On to `C=C1[C@H](OC(C)=O)[C@H]2[C@@H](OC(=O)c3ccccc3)[C@](C)(O)C[C@]2(O)C(=O)[C@@H](C)/C=C/C(C)(C)C(=O)[C@H](OC(C)=O)[C@H]1OC(=O)c1ccccc1`, for which the half-inhibitory concentration (IC50) in assay [1] and in assay [2] was above 100 µM throughout. Take `C=C1[C@H](OC(C)=O)[C@H]2[C@@H](OC(=O)c3ccccc3)[C@](C)(OC(C)=O)C[C@]2(O)C(=O)[C@@H](C)/C=C/C(C)(C)C(=O)[C@H](OC(=O)C(C)C)[C@H]1OC(C)=O`: the IC50 was 50.2 µM in assay [1] and above 100 µM in assay [2]. With `C=C1[C@H](OC(C)=O)[C@H]2[C@@H](OC(=O)c3ccccc3)[C@@H](C)C[C@]2(O)C(=O)[C@@H](C)/C=C/C(C)(C)C(=O)[C@H](O)[C@H]1OC(C)=O`, the IC50 in assay [1] and in assay [2] was above 100 µM throughout. Take `C=C1[C@H](OC(C)=O)[C@H]2[C@@H](OC(=O)c3ccccc3)[C@@H](C)C[C@]2(OC(C)=O)C(=O)[C@@H](C)/C=C/C(C)(C)C(=O)[C@H](OC(C)=O)[C@H]1OC(=O)c1ccccc1`: the half-inhibitory concentration (IC50) in assay [1] and in assay [2] was above 100 µM throughout.

As to `C=C1[C@H](OC(C)=O)[C@H]2[C@@H](OC(=O)CC(C)=O)[C@@H](C)C[C@]2(O)C(=O)[C@@H](C)/C=C/C(C)(C)C(=O)[C@H](OC(C)=O)[C@H]1OC(=O)c1ccccc1`, the IC50 in assay [1] and in assay [2] was above 100 µM in each case. Regarding `COc1cccc2c1C(=O)c1c(O)c3c(c(O)c1C2=O)C[C@@](O)(C(=O)CO)C[C@@H]3O[C@H]1C[C@H](N)[C@H](O)[C@H](C)O1` [DOXORUBICIN], the IC50 in assay [2] was determined as 64.8 µM.
